Results collected from several papers.
Compare with care: the assays were run in different laboratories.
Target: Mitogen-activated protein kinase kinase kinase 9 (MAP3K9, Homo sapiens, UniProt P80192)

| Compound | test | setting | quantity | result |
| --- | --- | --- | --- | --- |
| C#Cc1cnc(Nc2ccnc(CO)c2)nc1Nc1ccccc1S(C)(=O)=NC#N (stereo not drawn) | cell-free assay | 1 µM | remaining signal | 26% |
| COc1ccc2oc(-c3ccc4nc(N)oc4c3)c/c(=N\c3ccccc3NC(=O)CCN)c2c1 | binding | 1 µM | remaining binding | 83% |
| Cc1ccc(NC(=O)c2ccnc(C(F)(F)F)c2)cc1-c1cc(OCCO)nc(N2CCOCC2)c1 | binding | 1 µM | remaining binding | 100% |
| C=CC(=O)N1CCC[C@@H](n2nc(-c3ccc(Oc4ccccc4)cc3)c3c(N)ncnc32)C1 | enzyme activity, inhibitor | 1 µM | inhibition | 4% |
| CN1CCN(C(=O)c2ccc(NC(=O)Nc3ccc(N(C)c4ccnc(Nc5ccc(CS(C)(=O)=O)cc5)n4)cc3)cc2)CC1 | binding | 1 µM | remaining binding | 86% |
| CCCCC(=O)Nc1ccc(-c2ccc3ncn(CCC)c(=O)c3c2)cn1 | binding, competition with immobilised ligand | 0.5 µM | remaining binding | 83% |
| N#Cc1ccc(NC(=O)Nc2ccccc2)cc1 | cell-free assay, competition with immobilised ligand | 25 µM | remaining binding | 100% |
| CO[C@@H]1[C@H](N(C)C(=O)c2ccccc2)C[C@H]2O[C@]1(C)n1c3ccccc3c3c4c(c5c6ccccc6n2c5c31)C(=O)NC4 | enzyme activity, inhibitor | 1 µM | inhibition | 90% |
| C#Cc1cc(-c2cc(Nc3nc(N[C@@H](C)c4ccc(F)cn4)ncc3Cl)n[nH]2)ccc1C=O | enzyme activity, inhibitor | 0.2 µM | inhibition | 59.8% |
